GAA850 FXN act: FXN promoter activators, primary screen, cell-based, luciferase luminescence, HEK293 lucGAA850; HEK293 lucGAA850 FXN promoter luciferase reporter, 24 h; percent of 10 µM SAHA response; activation, % at 6 µM; 360,000 tested, 0.56% active;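 active = activation above the average of all compounds screened plus 3 SD, cutoff fixed separately per campaign, cut at about 7.5% in these data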;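 note: 0% = DMSO wells and 100% = 10 µM SAHA wells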
AHR act: AHR activators, primary screen, cell-based, luminescence, luciferase reporter, human. activation, % at 5 µM. AHR-responsive luciferase reporter cells. 320,000 tested, 2.5% active; in the data active = activation above about 47%;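 note: 0% = vehicle wells and 100% = reference agonist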
Target sequence (P35869 whole entry, looked up): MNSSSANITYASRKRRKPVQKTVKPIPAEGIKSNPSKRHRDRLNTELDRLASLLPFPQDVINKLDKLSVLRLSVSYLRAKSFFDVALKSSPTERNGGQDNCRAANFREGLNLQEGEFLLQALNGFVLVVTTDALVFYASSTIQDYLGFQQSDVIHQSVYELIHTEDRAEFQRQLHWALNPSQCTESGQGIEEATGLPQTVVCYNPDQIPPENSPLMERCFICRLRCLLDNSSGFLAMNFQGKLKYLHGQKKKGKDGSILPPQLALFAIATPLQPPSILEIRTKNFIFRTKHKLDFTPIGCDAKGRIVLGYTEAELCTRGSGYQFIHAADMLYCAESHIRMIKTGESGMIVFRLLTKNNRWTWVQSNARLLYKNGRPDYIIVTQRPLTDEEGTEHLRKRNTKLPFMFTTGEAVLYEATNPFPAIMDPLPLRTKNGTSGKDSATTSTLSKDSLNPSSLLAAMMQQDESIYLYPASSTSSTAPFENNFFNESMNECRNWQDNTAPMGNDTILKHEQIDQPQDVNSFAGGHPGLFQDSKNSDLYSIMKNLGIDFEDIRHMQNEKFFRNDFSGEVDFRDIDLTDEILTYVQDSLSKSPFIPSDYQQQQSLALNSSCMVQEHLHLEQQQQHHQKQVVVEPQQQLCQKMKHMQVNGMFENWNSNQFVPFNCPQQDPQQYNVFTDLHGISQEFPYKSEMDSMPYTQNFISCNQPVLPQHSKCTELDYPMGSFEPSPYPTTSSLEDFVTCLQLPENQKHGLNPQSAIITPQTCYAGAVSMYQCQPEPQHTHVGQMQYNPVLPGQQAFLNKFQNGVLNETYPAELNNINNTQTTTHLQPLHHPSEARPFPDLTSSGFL
SR-BI DiI-HDL act: activators of SR-BI mediated DiI-HDL uptake, primary screen, ldlA[mSR-BI] CHO cells, DiI fluorescence; 3 h; 100 = double the neutral-control signal; activation, % at 12.5 µM; 320,000 tested, 0.096% active; AID 504775, 2011;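 active = mean replicate activation of at least 60% and every replicate at or above 60%; inconclusive = mean or all-replicate condition met, but not both; inactive = mean below 60% and not all replicates reaching 60%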;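 note: 0% = median plate neutral-control signal and 100% = twice that signal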
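Test system: SR-BI-overexpressing, LDLR-lacking CHO cells. Measured by: DiI fluorescence, bottom read. Medium: Ham's F12 with 0.5% BSA, HEPES 25 mM, pH 7.4. Timing: 3 h uptake period with compound, 37 °C.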
JMJD2C inh: inhibitors of GASC-1 histone demethylase, primary screen, biochemical, fluorescence, DELFIA europium. 330,000 tested, 0.069% active. GST-JMJD2C(1-420) H3K9me3 demethylation. inhibition, % at 2.35 µM. AID 2099, 2009. Lysine-specific demethylase 4C (Homo sapiens), Q9H3R0;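 active = more than half of a compound's replicate wells show inhibition beyond 50%, single wells judged on their own value; inconclusive = some, but no more than half, of replicates pass 50% inhibition; inactive = no replicate passes 50% inhibition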;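 note: signal counts dimethyl H3K9 product captured on neutravidin plate; 0% = median of DMSO wells and 100% = 0.3 times that DMSO median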
SR-BI HDL uptake: inhibitors of SR-BI mediated HDL lipid uptake, primary screen, ldlA[mSR-BI] cells, fluorescence, single point. Scavenger receptor class B member 1 (Mus musculus), Q61009. ldlA[mSR-BI] CHO cells, DiI-HDL uptake fluorescence, 3 h. inhibition, % at 12.5 µM. 320,000 tested, 0.96% active. AID 488896, 2010;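 active = mean replicate inhibition of at least 70% and a set share of replicates each scoring 70 or more; inconclusive = meets just one of the two criteria; inactive = fails both criteria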;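 note: 0% = median of neutral control wells and 100% = median of positive control wells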
AHR act confirm: AHR activators, confirmation, cell-based, luminescence, luciferase reporter, human | shares compounds with AHR act | human cells, AHR-responsive luciferase reporter | activation, % at 9 µM | 2,300 tested, 87% active | AID 2845, 2010; in the data active = activation above about 49%;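 note: HepG2 hepatoma cells carrying a DRE-driven firefly luciferase reporter; 0% = vehicle wells and 100% = reference agonist wells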
PXR counter: human PXR activators, counter-screen for AHR activator project, cell-based, luciferase luminescence; 2,300 tested, 88% active; AID 434939, 2010; activation, % at 11.6 µM; cell-based PXR reporter; shares compounds with AHR act; in the data active = activation above about 11%;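 note: human hepatoma DPX-2 cells expressing full-length human PXR; 0% = DMSO and 100% = reference agonist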
An asterisk follows results filed as active; ? = inconclusive; nt = not tested or not shown. In the library only some 3.7% were active in any assay of this set; here they are far more common.

SMILES	GAA850 FXN act	AHR act	SR-BI DiI-HDL act	JMJD2C inh	SR-BI HDL uptake	AHR act confirm	PXR counter
Cn1cc(C(=O)N/N=C/C=C/c2ccccc2)ccc1=O	2	9	33	3	-33	nt	nt
O=C(Nc1cccc(F)c1)c1ccc(Br)o1	2	120*	9	5	-9	67*	20*
O=C(Nc1ccc(F)cc1)c1nsc(Cl)c1Cl	8	83*	-11	10	11	222*	40*
O=C(N=C1c2ccccc2CN1c1ccc(F)c(Cl)c1)c1cccnc1Cl	nt	123*	nt	15	nt	113*	158*
COc1cc(Cl)c(C)cc1NC(=O)COC(=O)c1ccc(CN2CCCC2=O)cc1	2	8	-3	0	3	nt	nt
Oc1ccc(/C=N/NC(=S)N/N=C/c2ccc(O)cc2)cc1	2	9	-9	5	9	nt	nt
CC(C)NC(=O)N(C)C[C@H]1Oc2ccc(NS(=O)(=O)c3cn(C)cn3)cc2C(=O)N([C@H](C)CO)C[C@@H]1C	0	-1	39	0	-39	nt	nt
O=C(Nc1cccc(F)c1)c1c(F)c(F)c(F)c(F)c1F	-1	95*	35	-17	-35	72*	30*
COc1ccc(Nc2ccnc(Nc3ccc(OC)cc3)n2)cc1	1	83*	10	-2	-10	62*	37*
Cc1nnc(N/N=C/c2ccc(-c3ccccc3F)o2)n1N	3	109*	19	7	-19	75*	24*
Cc1cc(-c2onc(C)c2C(=O)Nc2ccc(C(F)(F)F)cc2)no1	2	84*	-1	8	1	95*	39*
Cc1csc(NC(=O)c2oc3ccccc3c2C)n1	2	83*	-17	23	17	136*	27*
COCCN(CCOC)c1nc(-c2ccccc2)nc2ccccc12	1	nt	-3	1	3	nt	nt
Cc1sc(NC(=O)c2ccc(Cl)s2)c(C(N)=O)c1C	4	98*	-31	79	31	123*	24*
COc1ccc(/C=C\C(=O)NCc2ccc3[nH]c(C)cc3c2)cc1OC	1	5	-38	2	38	nt	nt
CC(=O)N(Cc1ccco1)c1nc(C(=O)Nc2ccc(Cl)cc2)c(C)s1	0	90*	-62	-8	62	66*	63*
Cc1cc(C(=O)Nc2sc3c(c2C#N)CCCC3)no1	1	7	9	1	-9	nt	nt
Cc1ccccc1-c1cc(-c2ccccc2O)n[nH]1	6	112*	-17	-7	17	95*	10
CCn1c(C)cc(/C=C2\NC(=O)N(CC(=O)Nc3cccc(C)c3)C2=O)c1C	1	80*	-8	-7	8	78*	16*
O=S(=O)(c1ccc(NC(=S)N/N=C/c2c3ccccc3cc3ccccc23)cc1)N1CCOCC1	0	14	-25	26	25	nt	nt
CC1CCN(S(=O)(=O)c2cc3c4c(c2)CCN4C(=O)CC3)CC1	-1	-4	22	-8	-22	nt	nt
COc1ccccc1-c1sc2cc3c(cc2c1C#CC1(O)CCCCC1)OCO3	0	103*	-52	1	52	101*	314*
COc1ccc(-c2cc3cc4c(cc3cn2)OCO4)cc1	1	39	-24	29	24	nt	nt
COc1ccc(CCNC(=O)CCC(=O)N2CCOc3ccc(Cl)cc32)cc1OC	1	0	-52	-4	52	nt	nt
Fc1cccc(F)c1-c1nc(-c2ccncc2)no1	4	39	13	-1	-13	nt	nt
Nc1ccc(-c2nc3c(ccc4ccccc43)[nH]2)cc1	-6	83*	-27	0	27	60*	10
Nc1c(Cl)cc(Cl)cc1C(=O)OCC(=O)N1CCOCC1	1	3	-29	7	29	nt	nt
O=c1c2ccccc2nc2n1CCc1c-2[nH]c2ccccc12	6	99*	-44	nt	44	223*	20*

Source: PubChem (several laboratories)
